Experimental data as given in ChEMBL document CHEMBL1275392, “Assessment of chemoselective neoglycosylation methods using chlorambucil as a model” (2010).

Columns and labels:
[1] = tested on: SF-268; experiment: Growth inhibition of human SF268 cells at 10 uM after 7 days by celltiter-glo assay; type: functional; details: SF-268, 168 h, read-out: GI
[2] = tested on: SNB-19; experiment: Growth inhibition of human SNB19 cells at 10 uM after 7 days by celltiter-glo assay; type: functional; details: SNB-19, 168 h, read-out: GI
[3] = tested on: TK-10; experiment: Growth inhibition of human TK10 cells after 7 days by celltiter-glo assay; type: functional; details: TK-10, 168 h
[4] = tested on: M14; experiment: Growth inhibition of human M14 cells at 10 uM after 7 days by celltiter-glo assay; type: functional; details: M14, 168 h, read-out: GI
[5] = tested on: PC-3; experiment: Growth inhibition of human PC3 cells at 10 uM after 7 days by celltiter-glo assay; type: functional; details: PC-3, 168 h, read-out: GI
[6] = tested on: U-251; experiment: Growth inhibition of human U251 cells at 10 uM after 7 days by celltiter-glo assay; type: functional; details: U-251, 168 h, read-out: GI
[7] = tested on: EKVX; experiment: Growth inhibition of human EKVX cells after 7 days by celltiter-glo assay; type: functional; details: 168 h
[8] = tested on: BT-549; experiment: Growth inhibition of human BT549 cells at 10 uM after 7 days by celltiter-glo assay; type: functional; details: BT-549, 168 h, read-out: GI
[9] = tested on: SK-MEL-28; experiment: Growth inhibition of human SK-MEL-28 cells at 10 uM after 7 days by celltiter-glo assay; type: functional; details: SK-MEL-28, 168 h, read-out: GI
[10] = tested on: HCT-15; experiment: Growth inhibition of human HCT15 cells at 10 uM after 7 days by celltiter-glo assay; type: functional; details: HCT-15, 168 h, read-out: GI
[11] = tested on: NCI-H522; experiment: Growth inhibition of human NCI-H522 cells at 10 uM after 7 days by celltiter-glo assay; type: functional; details: NCI-H522, 168 h, read-out: GI
[12] = tested on: SK-MEL-28; experiment: Growth inhibition of human SK-MEL-28 cells after 7 days by celltiter-glo assay; type: functional; details: SK-MEL-28, 168 h
[13] = tested on: UO-31; experiment: Growth inhibition of human UO31 cells at 10 uM after 7 days by celltiter-glo assay; type: functional; details: UO-31, 168 h, read-out: GI
[14] = tested on: HOP-62; experiment: Growth inhibition of human HOP62 cells at 10 uM after 7 days by celltiter-glo assay; type: functional; details: HOP-62, 168 h, read-out: GI
[15] = tested on: SN12C; experiment: Growth inhibition of human SN12C cells at 10 uM after 7 days by celltiter-glo assay; type: functional; details: 168 h, read-out: GI
[16] = tested on: HCT-15; experiment: Ratio of compound GI50 to chlorambucil GI50 for human HCT15 cells; type: functional
[17] = tested on: A549; experiment: Growth inhibition of human A549 cells after 7 days by celltiter-glo assay; type: functional; details: A549, 168 h
[18] = tested on: SK-MEL-5; experiment: Growth inhibition of human SK-MEL-5 cells after 7 days by celltiter-glo assay; type: functional; details: SK-MEL-5, 168 h
[19] = tested on: HOP-92; experiment: Growth inhibition of human HOP92 cells at 10 uM after 7 days by celltiter-glo assay; type: functional; details: HOP-92, 168 h, read-out: GI
[20] = tested on: NCI-H23; experiment: Growth inhibition of human NCI-H23 cells after 7 days by celltiter-glo assay; type: functional; details: NCI-H23, 168 h
[21] = tested on: NCI-H322M; experiment: Growth inhibition of human NCI-H322M cells at 10 uM after 7 days by celltiter-glo assay; type: functional; details: 168 h, read-out: GI
[22] = tested on: SK-MEL-5; experiment: Growth inhibition of human SK-MEL-5 cells at 10 uM after 7 days by celltiter-glo assay; type: functional; details: SK-MEL-5, 168 h, read-out: GI
[23] = tested on: UO-31; experiment: Growth inhibition of human UO31 cells after 7 days by celltiter-glo assay; type: functional; details: UO-31, 168 h
[24] = tested on: SW-620; experiment: Growth inhibition of human SW620 cells at 10 uM after 7 days by celltiter-glo assay; type: functional; details: SW-620, 168 h, read-out: GI
[25] = Growth inhibition of human p53 deficient Hep3B cells after 7 days by celltiter-glo assay; type: functional, Hep 3B2; details: 168 h
Summary of the method: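 Cells seeded at 500 per well in 384-well plates. Compounds came from 30 mM DMSO stocks, serially diluted and tested in quadruplicate. Incubation was 7 d at 37 °C under 5% CO2. Calcein AM (10 μM) and EthD-1 were added, followed by a fluorescence read. CellTiter-Glo lysis was then done for 10 min at room temperature, with a luminescence read. GI50 came from curve fitting.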

[26] = tested on: DU-145; experiment: Growth inhibition of human DU145 cells at 10 uM after 7 days by celltiter-glo assay; type: functional; details: DU-145, 168 h, read-out: GI
[27] = tested on: HT-29; experiment: Growth inhibition of human HT-29 cells at 10 uM after 7 days by celltiter-glo assay; type: functional; details: HT-29, 168 h, read-out: GI
[28] = tested on: COLO 205; experiment: Growth inhibition of human COLO205 cells after 7 days by celltiter-glo assay; type: functional; details: COLO 205, 168 h
[29] = tested on: HT-29; experiment: Ratio of compound GI50 to chlorambucil GI50 for human HT-29 cells; type: functional
[30] = tested on: 786-0; experiment: Growth inhibition of human 786-0 cells after 7 days by celltiter-glo assay; type: functional; details: 786-0, 168 h
[31] = tested on: OVCAR-3; experiment: Growth inhibition of human OVCAR-3 cells after 7 days by celltiter-glo assay; type: functional; details: OVCAR-3, 168 h
[32] = tested on: NCI-H460; experiment: Growth inhibition of human NCI-H460 cells after 7 days by celltiter-glo assay; type: functional; details: NCI-H460, 168 h
[33] = tested on: LOX IMVI; experiment: Growth inhibition of human LOXIMVI cells at 10 uM after 7 days by celltiter-glo assay; type: functional; details: 168 h, read-out: GI
[34] = tested on: NCI-H226; experiment: Growth inhibition of human NCI-H226 cells at 10 uM after 7 days by celltiter-glo assay; type: functional; details: NCI-H226, 168 h, read-out: GI
[35] = tested on: M14; experiment: Growth inhibition of human M14 cells after 7 days by celltiter-glo assay; type: functional; details: M14, 168 h
[36] = tested on: SF-539; experiment: Growth inhibition of human SF539 cells at 10 uM after 7 days by celltiter-glo assay; type: functional; details: SF-539, 168 h, read-out: GI
[37] = tested on: MDA-MB-468; experiment: Growth inhibition of human MDA-MB-468 cells after 7 days by celltiter-glo assay; type: functional; details: MDA-MB-468, 168 h
[38] = tested on: LOX IMVI; experiment: Growth inhibition of human LOXIMVI cells after 7 days by celltiter-glo assay; type: functional; details: 168 h
[39] = tested on: HCT-15; experiment: Growth inhibition of human HCT15 cells after 7 days by celltiter-glo assay; type: functional; details: HCT-15, 168 h
[40] = tested on: OVCAR-3; experiment: Growth inhibition of human OVCAR-3 cells at 10 uM after 7 days by celltiter-glo assay; type: functional; details: OVCAR-3, 168 h, read-out: GI
[41] = tested on: NCI-H522; experiment: Growth inhibition of human NCI-H522 cells after 7 days by celltiter-glo assay; type: functional; details: NCI-H522, 168 h
[42] = Ratio of compound GI50 to chlorambucil GI50 for human H1299 cells; type: functional
[43] = tested on: BT-549; experiment: Growth inhibition of human BT549 cells after 7 days by celltiter-glo assay; type: functional; details: BT-549, 168 h
[44] = tested on: MOLT-4; experiment: Growth inhibition of human MOLT4 cells at 10 uM after 7 days by celltiter-glo assay; type: functional; details: MOLT-4, 168 h, read-out: GI

With `CON(CCCc1ccc(N(CCCl)CCCl)cc1)C1OC[C@@H](O)[C@@H]1O` (some centres undefined) the inhibition of growth at 10 µM [1] was 67.8%, the inhibition of growth at 10 µM [2] was 65.8% and the GI50 [3] was 31.7 µM. The inhibition of growth at 10 µM [4] was 67.2%, the inhibition of growth at 10 µM [5] was 72.5% and the inhibition of growth at 10 µM [6] was 59.9%. It also gave a GI50 [7] of 37.9 µM, an inhibition of growth at 10 µM [8] of 38.5% and an inhibition of growth at 10 µM [9] of 117%. It also gave an inhibition of growth at 10 µM [10] of 77.1%, an inhibition of growth at 10 µM [11] of 52.4% and a GI50 [12] of 36.5 µM. It also gave an inhibition of growth at 10 µM [13] of 54.4%, an inhibition of growth at 10 µM [14] of 73.2% and an inhibition of growth at 10 µM [15] of 54.2%. For the same molecule, the RatioGI50 [16] was 15, the GI50 [17] was 12.2 µM and the GI50 [18] was 17.7 µM. The inhibition of growth at 10 µM [19] was 58.8%, the GI50 [20] was 7.15 µM and the inhibition of growth at 10 µM [21] was 99%. It also gave an inhibition of growth at 10 µM [22] of 79%, a GI50 [23] of 0.856 µM and an inhibition of growth at 10 µM [24] of 68.1%. The GI50 [25] was 0.67 µM, the inhibition of growth at 10 µM [26] was 56.8% and the inhibition of growth at 10 µM [27] was 70.7%. It also gave a GI50 [28] of 12.7 µM, a RatioGI50 [29] of 12 and a GI50 [30] of 6.16 µM. The GI50 [31] was 15.3 µM, the GI50 [32] was 1.7 µM and the inhibition of growth at 10 µM [33] was 54.8%. For the same molecule, the inhibition of growth at 10 µM [34] was 84.2%, the GI50 [35] was 9.25 µM and the inhibition of growth at 10 µM [36] was 51.8%. It also gave a GI50 [37] of 7.25 µM, a GI50 [38] of 8.61 µM and a GI50 [39] of 0.53 µM. For the same molecule, the inhibition of growth at 10 µM [40] was 85.3%, the GI50 [41] was 10 µM and the RatioGI50 [42] was 13. The GI50 [43] was 13.4 µM and the inhibition of growth at 10 µM [44] was 64.4%.
